# Published values gathered from unrelated publications.
Structure (SMILES),organism,assay,system,conditions,endpoint,value
CC(C)OC(=O)OCOP(=O)(CO[C@H](C)Cn1cnc2c(N)ncnc21)OCOC(=O)OC(C)C,Hepatitis B virus,"viral replication, qPCR",HepG2.2.15,14 days,IC50,200 nM
O=[N+]([O-])c1ccc(C2=[N+]([O-])c3ccccc3N3CCN=C23)cc1,Clostridioides difficile,microbial growth,,,MIC90,≤ 0.06 µg/mL
O=C1Cc2ccccc2C(=O)N1O,Hepatitis B virus,"viral replication, inhibitor, qPCR",HepDES19,72 h,EC50,4200 nM
CC(C)OC(=O)[C@H](C)N[P@](=O)(CO[C@H](C)Cn1cnc2c(N)ncnc21)Oc1ccccc1,Hepatitis B virus,"viral replication, inhibitor",HepG2.2.15,"1 µM, 6 days",inhibition,~65%
[O-][N+]1=C(c2ccc(Cl)cc2)C2=NCCN2c2ccccc21,Fusobacterium nucleatum,microbial growth,,,MIC50,≤ 0.06 µg/mL
CC[C@H](C)C[C@H](C)CCCCCCCCC(=O)N[C@H]1C[C@@H](O)[C@@H](NCCN)NC(=O)[C@@H]2[C@@H](O)CCN2C(=O)[C@H]([C@H](O)CCN)NC(=O)[C@H]([C@H](O)[C@@H](O)c2ccc(O)cc2)NC(=O)[C@@H]2C[C@@H](O)CN2C(=O)[C@H]([C@@H](C)O)NC1=O,Saccharomyces cerevisiae,"microbial growth, broth dilution",S288C,,MIC,0.25 µg/mL
CN[C@H](CC(C)C)C(=O)N[C@H]1C(=O)N[C@@H](CC(N)=O)C(=O)N[C@H]2C(=O)N[C@H]3C(=O)N[C@H](C(=O)N[C@H](C(=O)O)c4cc(O)cc(O)c4-c4cc3ccc4O)[C@H](O)c3ccc(c(Cl)c3)Oc3cc2cc(c3O[C@@H]2O[C@H](CO)[C@@H](O)[C@H](O)[C@H]2O[C@H]2C[C@](C)(N)[C@H](O)[C@H](C)O2)Oc2ccc(cc2Cl)[C@H]1O,Clostridioides difficile,"microbial growth, broth dilution",,24 h,MIC,1 µg/mL
Cc1ncc([N+](=O)[O-])n1CCO,Clostridioides difficile,microbial growth,,,MIC50,0.25 µg/mL
C[C@H]1COCCN1c1nc(NCc2cccnc2C(F)(F)F)c2cccnc2n1,Clostridioides difficile,"microbial growth, broth dilution",630,,MIC,64 µg/mL
N#C[C@]1(CO)O[C@@H](n2cnc3c(=O)[nH]c(N)nc32)C[C@@H]1O,Hepatitis B virus,"viral replication, qPCR",HepG2.2.15,14 days,IC50,0.5 nM
O=C(NCc1ccc2c(c1)OCO2)c1ccc(Br)cc1F,Saccharomyces cerevisiae,microbial growth,BY4743,72 h,MIC,> 200 µM
C=C1[C@H](CO)[C@@H](O)C[C@@H]1n1cnc2c(=O)[nH]c(N)nc21,Hepatitis B virus,"viral replication, qPCR",HepG2.2.15,14 days,IC50,3 nM
C[C@@H]1C[C@@H]([C@H](O)CC2CC(=O)NC(=O)C2)C(=O)[C@@H](C)C1,Saccharomyces cerevisiae,microbial growth,,,MIC,3 µM
CCN1CCN(C(=O)N[C@@H](C(=O)N[C@@H]2C(=O)N3C(C(=O)O)=C(CSc4nnnn4C)CS[C@H]23)c2ccc(O)cc2)C(=O)C1=O,Clostridioides difficile,"microbial growth, broth dilution",,24 h,MIC,100 µg/mL
CC(C)(C)C(=O)OCOP(=O)(COCCn1cnc2c(N)ncnc21)OCOC(=O)C(C)(C)C,Hepatitis B virus,"viral replication, qPCR",HepG2.2.15,14 days,IC50,880 nM
